From article PMC10606955 (Chemico-biological interactions, 2023)
Values joined by “and” are separate entries in the source; they are usually repeats but may differ in a detail not shown here. Identical values can stand only once. “Also recorded” adds a separate entry of the source.

Columns and labels:
[1] = target: T1, carboxylesterase 1 (CES1) (Homo sapiens, UniProt P23141); test: Concentration response curves for inhibition of CES1; format: biochemical; details: 200 μM OST, CES1 S9; for IC50: read-out: IC50 (kratom alkaloids), alkaloid 0–128 μM, 1% DMSO
T1 sequence (P23141 18-567): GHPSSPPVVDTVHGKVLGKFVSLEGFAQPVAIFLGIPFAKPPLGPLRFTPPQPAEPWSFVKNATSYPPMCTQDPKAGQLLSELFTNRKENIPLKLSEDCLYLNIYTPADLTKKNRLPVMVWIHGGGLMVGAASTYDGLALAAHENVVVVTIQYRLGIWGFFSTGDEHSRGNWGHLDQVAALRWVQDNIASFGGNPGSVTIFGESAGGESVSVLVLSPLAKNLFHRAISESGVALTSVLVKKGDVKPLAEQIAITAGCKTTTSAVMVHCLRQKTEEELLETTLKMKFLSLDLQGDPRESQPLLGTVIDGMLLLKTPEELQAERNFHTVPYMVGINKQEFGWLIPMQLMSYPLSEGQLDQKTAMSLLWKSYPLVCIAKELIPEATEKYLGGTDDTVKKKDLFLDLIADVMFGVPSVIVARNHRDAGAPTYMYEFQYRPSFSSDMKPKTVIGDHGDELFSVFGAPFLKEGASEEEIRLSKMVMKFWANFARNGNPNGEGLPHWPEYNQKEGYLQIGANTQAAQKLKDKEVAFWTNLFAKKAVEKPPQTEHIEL
Outline: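 CES1 S9 (supernatant, 9000g, from sonicated Flp-In-293 cells expressing wild-type CES1) at 20 μg/mL in 50 mM phosphate buffer. Test compound at 0–128 μM, or extracts at 0–128 μg/mL, in 1% DMSO with 200 μM oseltamivir, 15 min at 37°C. Stopped with 4 volumes acetonitrile containing ritalinic acid internal standard. Oseltamivir carboxylate measured by LC-MS/MS and expressed relative to DMSO control; IC50 fitted by modified Hill equation.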

[2] = target: T1, carboxylesterase 1 (CES1); test: Time-dependent inhibition of CES1; format: biochemical; details: for Ratio of Preincubation to No Preincubation (IC50, alkaloids): 30 min preincubation; for IC50: mean ± S.E., 200 μM OST
[3] = target: T1, carboxylesterase 1 (CES1); test: Reversible inhibition kinetics of CES1; format: biochemical; details: for α (reversible inhibition type): 1 = noncompetitive, infinity = competitive, between = mixed-type; for α (reversible inhibition type) / Vmax: mean ± S.D.; for Vmax: OC formation, fit parameter, triplicate experiments; for type of reversible inhibition of CES1: from modified Michaelis-Menten model
[4] = human, 2g dose of kratom; cited from earlier work
[5] = Preincubation 30 min with CES1 S9

## C=C[C@H]1CN2CCc3c([nH]c4cccc(OC)c34)[C@@H]2C[C@@H]1/C(=C\OC)C(=O)OC [paynantheine]
[1]
  concentration dependence of CES1 inhibition: concentration-dependent reversible inhibition
  IC50: 32.9 µM and < 50 µM
[2]
  Ratio of Preincubation to No Preincubation (IC50, alkaloids): 1.38
[2]; No preincubation
  IC50: 32.9 ± 7.2 µM
[2]; [5]
  IC50: 45.6 ± 14.1 µM
[3]
  α (reversible inhibition type): 8.439 ± 6.336
  Vmax: 232.2 ± 18.38 nmol/min/mg protein
  type of reversible inhibition of CES1: mixed-type reversible inhibitors; also recorded: mixed competitive-noncompetitive inhibition; also recorded: mixed competitive-noncompetitive inhibitors

## CC[C@@H]1CN2CCc3c([nH]c4cccc(OC)c34)[C@H]2C[C@@H]1/C(=C\OC)C(=O)OC [speciociliatine]
[1]
  concentration dependence of CES1 inhibition: concentration-dependent reversible inhibition
[2]
  Ratio of Preincubation to No Preincubation (IC50, alkaloids): 1.18
[2]; No preincubation
  IC50: 18.1 ± 4 µM
[2]; [5]
  IC50: 21.4 ± 2.48 µM
[3]
  α (reversible inhibition type): 2.817 ± 1.666
  Vmax: 210.5 ± 41.43 nmol/min/mg protein
  type of reversible inhibition of CES1: mixed competitive-noncompetitive inhibitors
[3]; listed as Speciociliatine
  type of reversible inhibition of CES1: mixed-type reversible inhibitors; also recorded: mixed competitive-noncompetitive inhibition
[4]
  Cmax: 308 nM

## CC[C@H]1CN2CCc3c([nH]c4cccc(OC)c34)[C@@H]2C[C@@H]1/C(=C\OC)C(=O)OC [speciogynine]
[1]
  concentration dependence of CES1 inhibition: concentration-dependent reversible inhibition
  IC50: 54.3 µM
[2]
  Ratio of Preincubation to No Preincubation (IC50, alkaloids): 1.22
[2]; [5]
  IC50: 66.2 ± 29 µM

## corynantheidine
[1]
  concentration dependence of CES1 inhibition: concentration-dependent reversible inhibition
[2]
  Ratio of Preincubation to No Preincubation (IC50, alkaloids): 0.993
[3]
  α (reversible inhibition type): 8.767 ± 2.734
  type of reversible inhibition of CES1: mixed-type reversible inhibitors; also recorded: mixed competitive-noncompetitive inhibition; also recorded: mixed competitive-noncompetitive inhibitors

## mitragynine
[1]
  concentration dependence of CES1 inhibition: concentration-dependent reversible inhibition
  IC50: 38.9 µM and < 50 µM
[2]
  Ratio of Preincubation to No Preincubation (IC50, alkaloids): 0.868
[2]; No preincubation
  IC50: 38.9 ± 16.3 µM
[2]; [5]
  IC50: 33.8 ± 5.47 µM
[3]
  α (reversible inhibition type): ∞
  Vmax: 224.2 ± 24.37 nmol/min/mg protein
  type of reversible inhibition of CES1: purely competitive inhibitor; also recorded: pure competitive inhibition
